pIC50: −log10 of the molar value.
Legend:
MCF7 = test: Cytotoxicity against human MCF7 cells after 48 hrs by SRB assay; assay type: functional, cell-based; conditions: MCF7, 48 h
How it was run: (§1)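 Cells seeded at 10⁴ per well and allowed to attach for 24 h, then exposed to compounds at 0, 1, 2.5 and 10 (four levels), triplicate wells per dose, for 48 h at 37 C in 5% CO₂. Cells were then fixed, washed and stained with sulforhodamine B. Excess dye was removed with acetic acid, and bound dye was recovered in Tris EDTA buffer. Results are given as IC₅₀.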

MDA-MB-231 = test: Cytotoxicity against human MDA-MB-231 cells after 48 hrs by SRB assay; assay type: functional, cell-based; conditions: MDA-MB-231, 48 h; how it was run: as §1

Structure (SMILES) | pIC50 (MCF7) | pIC50 (MDA-MB-231)
O=Cc1c(-c2ccc(O)cc2)[nH]c2ccccc12 | 8.05 | 7.37
NC(=O)COc1ccc(-c2cc3ccccc3[nH]2)cc1 | 7.42 | 
NS(=O)(=O)c1ccc(NC(=O)COc2ccc(-c3cc4ccccc4[nH]3)cc2)cc1 | 7.62 | 
O=C(COc1ccc(-c2cc3ccccc3[nH]2)cc1)Nc1ccc(S(=O)(=O)Nc2nccs2)cc1 | 8.13 | 7.54
COC(=O)Oc1ccc(-c2cc3ccccc3[nH]2)cc1 | 7.03 | 
O=C(COc1ccc(-c2cc3ccccc3[nH]2)cc1)Nc1cnccn1 | 7.44 | 
COc1ccc2nc(-c3nnc(COc4ccc(-c5cc6ccccc6[nH]5)cc4)o3)ccc2c1 | 7.66 | 
CCOC(=O)COc1ccc(-c2cc3ccccc3[nH]2)cc1 | 6.99 | 
CC(=O)NNC(=O)COc1ccc(-c2cc3ccccc3[nH]2)cc1 | 7.03 | 
NC(=S)NNC(=O)COc1ccc(-c2cc3ccccc3[nH]2)cc1 | 7.35 | 
O=C(COc1ccc(-c2cc3ccccc3[nH]2)cc1)NCCO | 7.01 | 
Cc1cc(NS(=O)(=O)c2ccc(NC(=O)COc3ccc(-c4cc5ccccc5[nH]4)cc3)cc2)no1 | 7.76 | 8.02
Oc1ccc(-c2[nH]c3ccccc3c2-c2ncc[nH]2)cc1 | 7.55 | 
O=C(COc1ccc(-c2cc3ccccc3[nH]2)cc1)NNc1ccccc1 | 7.55 | 
O/N=C/c1c(-c2ccc(O)cc2)[nH]c2ccccc12 | 7.56 | 
COC(=O)COc1ccc(-c2cc3ccccc3[nH]2)cc1 | 7.46 | 
Oc1ccccc1-c1nnc(COc2ccc(-c3cc4ccccc4[nH]3)cc2)o1 | 7.41 | 
Nc1ccc(C(=O)N/N=C/c2c(-c3ccc(O)cc3)[nH]c3ccccc23)cc1 | 8.43 | 7.42
CN/N=C/c1c(-c2ccc(O)cc2)[nH]c2ccccc12 | 7.75 | 7.32
CC(=O)N/N=C/c1c(-c2ccc(O)cc2)[nH]c2ccccc12 | 7.49 | 
N#CC(C#N)=Cc1c(-c2ccc(O)cc2)[nH]c2ccccc12 | 7.06 | 
Oc1ccc(-c2[nH]c3ccccc3c2-c2nc3ccccc3[nH]2)cc1 | 7.63 | 

Structure (SMILES) | pIC50 (MCF7) | pIC50 (MDA-MB-231)
CC1=NN(C(=O)COc2ccc(-c3cc4ccccc4[nH]3)cc2)C(=O)C1 | 7.50 | 
Oc1ccc(-c2[nH]c3ccccc3c2/C=N/Nc2ccccc2)cc1 | 8.17 | 7.60
c1ccc(-c2nnc(COc3ccc(-c4cc5ccccc5[nH]4)cc3)o2)cc1 | 7.86 | 7.74
O=C(COc1ccc(-c2cc3ccccc3[nH]2)cc1)Nc1ccncc1 | 7.68 | 
NNC(=O)COc1ccc(-c2cc3ccccc3[nH]2)cc1 | 7.70 | 
Oc1ccc(-c2cc3ccccc3[nH]2)cc1 | 7.14 | 
Oc1ccc(-c2[nH]c3ccccc3c2-c2nc3ccccc3o2)cc1 | 7.76 | 7.81
CN(C)C(=O)COc1ccc(-c2cc3ccccc3[nH]2)cc1 | 7.46 | 
Oc1ccc(-c2[nH]c3ccccc3c2/C=N/Nc2ccccc2Cl)cc1 | 8.24 | 7.50
O=C(COc1ccc(-c2cc3ccccc3[nH]2)cc1)N1CCCC1 | 7.83 | 7.37
NC(=S)N/N=C/c1c(-c2ccc(O)cc2)[nH]c2ccccc12 | 7.49 | 
O=C(N/N=C/c1c(-c2ccc(O)cc2)[nH]c2ccccc12)c1ccc(Cl)cc1 | 8.42 | 7.43
O=C1NC(=S)NC(=O)C1=Cc1c(-c2ccc(O)cc2)[nH]c2ccccc12 | 7.26 | 
Nc1ccccc1-c1nnc(COc2ccc(-c3cc4ccccc4[nH]3)cc2)o1 | 7.59 | 
O=C(COc1ccc(-c2cc3ccccc3[nH]2)cc1)N(CCO)CCO | 7.56 | 
Cc1cc(C)n(C(=O)COc2ccc(-c3cc4ccccc4[nH]3)cc2)n1 | 7.36 | 
O=C(N/N=C/c1c(-c2ccc(O)cc2)[nH]c2ccccc12)c1ccccc1 | 7.73 | 7.55
O=C1NC(=O)C(=Cc2c(-c3ccc(O)cc3)[nH]c3ccccc23)C(=O)N1 | 7.38 | 
Cc1cc(-c2ccccc2)nn1C(=O)COc1ccc(-c2cc3ccccc3[nH]2)cc1 | 7.31 | 
O=C(N/N=C/c1c(-c2ccc(O)cc2)[nH]c2ccccc12)c1ccc([N+](=O)[O-])cc1 | 8.80 | 7.49
Nc1ccccc1C(=O)N/N=C/c1c(-c2ccc(O)cc2)[nH]c2ccccc12 | 7.75 | 7.53
Nc1ccc(-c2nnc(COc3ccc(-c4cc5ccccc5[nH]4)cc3)o2)cc1 | 7.32 | 

— ChEMBL document CHEMBL1926673, “Synthesis, molecular docking study and antitumor activity of novel 2-phenylindole derivatives” (Eur J Med Chem, 2012)
